In ChEMBL document CHEMBL1156338 (J Med Chem, 2010):
Calls of active or inactive are those of the source. No cut-off for these calls is given here.

Tests used:
Blood = assay: Inhibition of IL-8 production in TNFalpha challenged human whole blood after 16 to 18 hrs; format: functional, tissue-based; conditions: Homo sapiens, Blood; read-out: IC50
Outline: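 Heparinized blood from healthy nonmedicated donors, 50% final in RPMI 1640 with 10% human AB serum. Ten-point compound titration preincubated 1 h at 37 C, 5% CO2, then TNF-alpha 1 nM final added for 16-18 h. Plasma IL-8 measured by electrochemiluminescent antibody sandwich assay; IC50 is the mean of at least three independent dose-response curves.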

[1] = Oral bioavailability in Sprague-Dawley rat at 2 mg/kg; format: ADME, organism-based; conditions: in vivo
[2] = Plasma protein binding in human by ultrafiltration method; format: ADME, cell-free; conditions: read-out: PPB (converted)
[3] = Plasma protein binding in rat by ultrafiltration method; format: ADME, cell-free; conditions: read-out: PPB (converted)
[4] = biological target: T1, Platelet-derived growth factor receptor alpha (Homo sapiens, UniProt P16234); assay: Inhibition of PDGFRalpha at 1 uM relative to control
T1 sequence (P16234 whole entry): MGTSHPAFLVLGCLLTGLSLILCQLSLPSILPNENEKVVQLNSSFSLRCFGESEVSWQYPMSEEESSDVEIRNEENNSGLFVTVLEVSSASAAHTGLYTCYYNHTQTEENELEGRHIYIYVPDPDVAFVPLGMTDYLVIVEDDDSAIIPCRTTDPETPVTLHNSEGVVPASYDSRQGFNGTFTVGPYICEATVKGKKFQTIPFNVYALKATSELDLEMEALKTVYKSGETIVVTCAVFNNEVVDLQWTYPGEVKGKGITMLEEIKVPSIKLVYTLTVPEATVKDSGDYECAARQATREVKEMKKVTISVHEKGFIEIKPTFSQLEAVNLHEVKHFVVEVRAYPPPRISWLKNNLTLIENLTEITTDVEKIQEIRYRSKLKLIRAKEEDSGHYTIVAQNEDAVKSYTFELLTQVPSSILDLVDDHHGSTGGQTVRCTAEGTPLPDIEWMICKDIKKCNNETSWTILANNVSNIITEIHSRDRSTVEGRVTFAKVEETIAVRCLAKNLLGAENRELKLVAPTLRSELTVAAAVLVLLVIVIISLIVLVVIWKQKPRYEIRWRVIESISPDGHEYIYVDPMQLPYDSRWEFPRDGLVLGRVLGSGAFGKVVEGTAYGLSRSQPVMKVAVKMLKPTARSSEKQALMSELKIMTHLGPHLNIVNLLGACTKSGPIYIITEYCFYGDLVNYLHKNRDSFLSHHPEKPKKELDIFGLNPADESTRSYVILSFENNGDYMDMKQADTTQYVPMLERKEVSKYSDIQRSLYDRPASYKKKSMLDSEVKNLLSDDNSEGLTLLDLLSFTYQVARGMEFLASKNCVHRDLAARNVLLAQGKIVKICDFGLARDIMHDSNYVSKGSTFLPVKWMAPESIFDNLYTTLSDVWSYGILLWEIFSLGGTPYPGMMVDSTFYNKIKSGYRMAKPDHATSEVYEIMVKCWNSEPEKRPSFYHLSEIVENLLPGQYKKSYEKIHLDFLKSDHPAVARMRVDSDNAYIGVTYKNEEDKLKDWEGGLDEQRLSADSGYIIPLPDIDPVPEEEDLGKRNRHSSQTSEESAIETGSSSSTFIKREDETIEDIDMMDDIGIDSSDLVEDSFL

[5] = biological target: T2, RAF proto-oncogene serine/threonine-protein kinase (Homo sapiens, UniProt P04049); assay: Inhibition of RAF1 at 1 uM relative to control
T2 sequence (P04049 whole entry): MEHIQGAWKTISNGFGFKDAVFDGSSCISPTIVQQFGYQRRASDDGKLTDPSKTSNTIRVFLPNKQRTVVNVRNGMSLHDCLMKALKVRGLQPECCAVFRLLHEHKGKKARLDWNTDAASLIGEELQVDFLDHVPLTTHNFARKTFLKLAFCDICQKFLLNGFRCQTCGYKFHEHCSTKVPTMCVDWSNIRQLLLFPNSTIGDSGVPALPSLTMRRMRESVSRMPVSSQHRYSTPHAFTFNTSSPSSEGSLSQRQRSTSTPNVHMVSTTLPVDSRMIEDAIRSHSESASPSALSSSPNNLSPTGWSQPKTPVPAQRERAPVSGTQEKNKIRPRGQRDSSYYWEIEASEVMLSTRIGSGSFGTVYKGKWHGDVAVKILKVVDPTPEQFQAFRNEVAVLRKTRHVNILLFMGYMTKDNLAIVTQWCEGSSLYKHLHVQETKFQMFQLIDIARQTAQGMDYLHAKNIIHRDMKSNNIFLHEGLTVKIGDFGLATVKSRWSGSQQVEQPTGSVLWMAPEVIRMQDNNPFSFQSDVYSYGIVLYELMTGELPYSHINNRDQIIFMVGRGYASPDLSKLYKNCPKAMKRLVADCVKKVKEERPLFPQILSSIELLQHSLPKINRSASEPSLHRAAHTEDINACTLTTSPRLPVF

[6] = biological target: Mitogen-activated protein kinase 11 (Homo sapiens, UniProt Q15759); assay: Binding affinity to p38beta
Chain of Mitogen-activated protein kinase 11 (Q15759 whole entry): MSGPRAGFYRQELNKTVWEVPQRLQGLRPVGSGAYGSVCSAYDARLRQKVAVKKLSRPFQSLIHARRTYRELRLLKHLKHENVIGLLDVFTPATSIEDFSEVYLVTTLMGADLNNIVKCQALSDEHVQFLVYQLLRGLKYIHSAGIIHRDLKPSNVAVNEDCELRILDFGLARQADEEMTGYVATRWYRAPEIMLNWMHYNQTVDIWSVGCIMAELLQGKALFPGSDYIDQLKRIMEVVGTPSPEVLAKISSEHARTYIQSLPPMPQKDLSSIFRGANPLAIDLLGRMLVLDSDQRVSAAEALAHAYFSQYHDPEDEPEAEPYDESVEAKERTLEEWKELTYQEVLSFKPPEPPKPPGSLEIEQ

[7] = biological target: T1, Platelet-derived growth factor receptor alpha; assay: Binding affinity to PDGFRalpha
[8] = biological target: T2, RAF proto-oncogene serine/threonine-protein kinase; assay: Binding affinity to RAF1
V79 = assay: Genotoxicity in Chinese hamster V79 cells by micronucleus test; format: toxicity, cell-based, Cricetulus griseus
Cytochrome P450 2B6 = biological target: T3, Cytochrome P450 2B6 (Homo sapiens, UniProt P20813); assay: Induction of CYP2B6 in human hepatocytes at 25 uM; format: ADME, cell-based, Hepatocyte
T3 sequence (P20813 whole entry): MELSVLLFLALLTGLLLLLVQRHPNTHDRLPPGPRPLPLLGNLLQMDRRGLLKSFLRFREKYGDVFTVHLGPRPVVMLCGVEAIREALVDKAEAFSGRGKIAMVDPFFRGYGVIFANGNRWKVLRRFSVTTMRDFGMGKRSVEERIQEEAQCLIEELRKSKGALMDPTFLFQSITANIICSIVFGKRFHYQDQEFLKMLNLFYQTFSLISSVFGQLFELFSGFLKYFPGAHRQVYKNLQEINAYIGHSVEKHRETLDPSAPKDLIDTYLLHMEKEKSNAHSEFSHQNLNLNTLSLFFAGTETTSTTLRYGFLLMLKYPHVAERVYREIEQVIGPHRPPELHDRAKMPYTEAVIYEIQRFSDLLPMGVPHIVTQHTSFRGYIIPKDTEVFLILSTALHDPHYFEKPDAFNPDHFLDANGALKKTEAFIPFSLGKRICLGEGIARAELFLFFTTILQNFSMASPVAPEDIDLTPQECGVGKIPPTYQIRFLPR

[9] = biological target: T4, Nuclear receptor subfamily 1 group I member 2 (Homo sapiens, UniProt O75469); assay: Transactivation of human PXR expressed in HepG2 cells at 10 uM after 24 hrs by luciferase reporter gene assay relative to rifampin; format: cell-based; conditions: hepg2, 24 h
T4 sequence (O75469 whole entry): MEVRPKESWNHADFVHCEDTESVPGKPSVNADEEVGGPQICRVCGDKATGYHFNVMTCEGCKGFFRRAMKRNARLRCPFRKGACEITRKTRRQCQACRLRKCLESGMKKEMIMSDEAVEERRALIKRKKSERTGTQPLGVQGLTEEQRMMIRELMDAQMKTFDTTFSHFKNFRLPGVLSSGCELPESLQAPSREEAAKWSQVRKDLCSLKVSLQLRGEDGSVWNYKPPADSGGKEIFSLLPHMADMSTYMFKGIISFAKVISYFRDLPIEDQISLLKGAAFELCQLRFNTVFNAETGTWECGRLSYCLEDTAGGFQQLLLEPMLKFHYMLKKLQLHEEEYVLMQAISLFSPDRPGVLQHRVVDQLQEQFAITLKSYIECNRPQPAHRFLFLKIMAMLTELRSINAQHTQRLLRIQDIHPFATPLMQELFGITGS
Outline: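 HepG2 cells transfected with a CYP3A4-promoter luciferase reporter and human PXR cDNA. Compound added from DMSO stocks to final 2 and 10 μM in buffer and incubated 24 h. Luciferase activity read by chemiluminescence and reported as percent of the rifampin (10 μM) positive control.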

Rattus norvegicus [10] = assay: Antiarthritic activity against porcine type 2 collagen-induced arthritis Lewis rat model assessed as area under the paw swelling curve at 0.01 to 1 mg/kg, po relative to control; format: functional, organism-based
Outline: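 Lewis rats immunized by intradermal porcine type II collagen emulsified 1:1 in incomplete Freund's adjuvant. Grouped at disease onset (day 0, 10-12 days post-immunization). Oral dosing once daily for 7 days in 15% HPBCD, 1% HPMC, 1% Pluronic F68, pH 2.2. Paw diameter measured daily days 0-7.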

[11] = AUC (0 to 24 hrs) in porcine type 2 collagen-induced arthritis Lewis rat model at 0.01 to 1 mg/kg, po; format: ADME, organism-based; set-up: dose 0.01-1 mg/kg, route oral; conditions: in vivo
Rattus norvegicus [12] = assay: Inhibition of MAPKAP2 phosphorylation in porcine type 2 collagen-induced arthritis Lewis rat ankles at 0.01 to 1 mg/kg, po by Western blotting; format: functional; conditions: dose mg/kg 0.01-1
Outline: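 Oral dosing once daily for 7 days in collagen-induced arthritic Lewis rats, vehicle 15% HPBCD, 1% HPMC, 1% Pluronic F68, pH 2.2. Ankles (n = 2/group) frozen at sacrifice, pulverized and lysed; 15 μg protein per lane for Western blot with phospho-MK2 antibody. Signal normalized to Akt and expressed as percent of vehicle-treated arthritic control.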

SMILES: Cc1ccc(C(=O)NC2CC2)cc1-c1cc2cnn(-c3c(F)cccc3F)c2n(C)c1=O
- IC50 (Blood): 1.7 nM
- bioavailability [1]: 43%
- fraction unbound [2]: 0.079
- fraction unbound [3]: 0.087
- inhibition [4]: < 50%
- inhibition [5]: < 50%
- Kd [6]: 0.67 nM
- Kd [7]: 1100 nM
- Kd [8]: 1100 nM
- Activity (V79): Non-toxic
- Activity (Cytochrome P450 2B6): Not Active
- Activity [9]: 13%
- Activity (Rattus norvegicus [10]): Active
- AUC(0-t) [11]: 0.18 µM·h
- ED50 (Rattus norvegicus [12]): ≤ 0.01 mg/kg
